From PubChem
UPR XBP1 act – activators of adaptive XBP1 UPR arm, primary screen, cell-based, CHO-XBP1 luciferase reporter, luminescence, uHTS | IRE1-XBP1 UPR activation; percent of tunicamycin response, DMSO as zero | activation, % at 20 µM | hit rate 0.33% among 330,000 | AID 463104, 2010;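 active means versus positive control, 20 µM dose yields 30% or more activation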;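 further: 100% = tunicamycin at 10 µg/mL and 0% = DMSO only wells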
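Material: CHO-XBP1 cells stably carrying IRE1-XBP1-driven luciferase reporter | Medium: F12 with 10% serum | Compound dosing: 20 µM single concentration, DMSO 1% | Incubation: Overnight seeding at 37 °C, 6 h compound treatment at 37 °C | Detection: Steady-Glo luminescence read | Read-out basis: % activation of reporter signal versus tunicamycin and DMSO controls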
p97 inhibitor – inhibitors of human p97 ATPase, primary screen, biochemical. recombinant p97 ATPase, Kinase-Glo ATP luminescence, 3 h. Transitional endoplasmic reticulum ATPase (Homo sapiens), P55072. hit rate 0.42% among 220,000. inhibition, % at 8 µM; in the data active means inhibition above about 15%;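 further: 0% = DMSO vehicle and 100% = wells lacking enzyme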
Target sequence (P55072 whole entry, looked up): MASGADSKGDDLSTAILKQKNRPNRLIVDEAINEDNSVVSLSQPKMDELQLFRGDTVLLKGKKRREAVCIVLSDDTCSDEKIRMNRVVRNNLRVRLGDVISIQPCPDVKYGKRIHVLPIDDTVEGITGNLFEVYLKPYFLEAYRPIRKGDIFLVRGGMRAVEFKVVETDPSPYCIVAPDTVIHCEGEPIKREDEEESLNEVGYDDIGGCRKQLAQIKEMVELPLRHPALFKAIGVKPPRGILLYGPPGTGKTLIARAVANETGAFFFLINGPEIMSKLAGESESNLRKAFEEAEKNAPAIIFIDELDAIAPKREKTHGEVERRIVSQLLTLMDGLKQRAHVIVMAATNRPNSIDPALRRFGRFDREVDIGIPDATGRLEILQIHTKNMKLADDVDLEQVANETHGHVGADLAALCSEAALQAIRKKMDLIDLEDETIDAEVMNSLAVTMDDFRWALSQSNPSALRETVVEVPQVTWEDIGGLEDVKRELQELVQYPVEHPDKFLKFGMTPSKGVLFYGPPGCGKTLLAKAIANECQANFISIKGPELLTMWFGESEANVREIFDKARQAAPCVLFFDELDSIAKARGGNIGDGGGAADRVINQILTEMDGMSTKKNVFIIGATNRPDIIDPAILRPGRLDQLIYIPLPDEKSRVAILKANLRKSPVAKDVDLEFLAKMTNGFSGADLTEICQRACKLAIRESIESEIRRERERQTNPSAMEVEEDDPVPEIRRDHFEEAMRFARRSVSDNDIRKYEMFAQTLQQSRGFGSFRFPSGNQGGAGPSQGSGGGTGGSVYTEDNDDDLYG
CHOP UPR activ – activators of apoptotic CHOP UPR arm, primary screen, cell-based, CHO-CHOP luciferase reporter, luminescence, uHTS; AID 449763, 2010; UPR activation; percent of tunicamycin response over DMSO baseline; hit rate 0.34% among 330,000; activation, % at 10 µM;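 active means at 10 µM dose, activation of 40% or more, normalized to positive control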;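 further: 100% = tunicamycin at 10 µg/mL and 0% = DMSO alone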
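Material: CHO-CHOP cells, stable luciferase reporter of PERK-eIF2a-CHOP signalling; quantity: 500 reporter cells seeded per well; buffer or medium: F12 medium containing 10% fetal bovine serum; compound: one dose, 10 µM in 0.5% DMSO; incubation: 6 h compound treatment, 37 °C; measured by: Steady-Glo luciferase luminescence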
CHOP inh – inhibitors of CHOP promoter induction, primary screen, cell-based, unfolded protein response, luciferase reporter; CHO-K1 CHOP-promoter luciferase, tunicamycin-induced, 15-18 h; hit rate 3.8% among 220,000; inhibition, % at 10 µM; AID 2732, 2010;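 active means compounds that reduced the stress-induced luciferase reporter signal by more than about 70% of percent inhibition, limit read from the data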;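 further: 0% = tunicamycin plus vehicle and 100% = wells without tunicamycin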
PfM18AAP inh-1 – PfM18AAP inhibitors, malaria aminopeptidase, primary screen, biochemical, QFRET, recombinant enzyme | inhibition, % at 7.35 µM | H-Glu-NHMec fluorogenic cleavage | AID 1822, 2009 | hit rate 1.2% among 290,000 | M18 aspartyl aminopeptidase (Plasmodium falciparum 3D7);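 active means inhibition above the campaign mean inhibition over all tested compounds plus 3 SD, cut at about 28% in these data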;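 further: 0% = plate median of test compound wells and 100% = 2 mM ZnCl2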
NS3 helicase inh – inhibitors of HCV NS3 helicase, primary screen, biochemical, Cy5 molecular beacon fluorescence; NS3 helicase DNA unwinding; inhibition, % at 10.9 µM; hit rate 0.56% among 290,000; Hepatitis C virus NS3 helicase;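 active means inhibition above the mean of all tested compounds plus 3 SD, set per campaign, cut at about 35% in these data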;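 further: 0% = DMSO wells and 100% = thioflavine S control wells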
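test system = hepatitis C virus NS3 helicase domain fragment enzyme | reagent = annealed dual-labelled DNA beacon duplex, ATP-started | times = 1 h at 25 °C | detection = Cy5 fluorescence, 0 and 60 min reads | read-out basis = percent inhibition from t60/t0 fluorescence ratio | control set = DMSO and thioflavine S | replication = one well per compound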
PfM18AAP inh-2 – PfM18AAP inhibitors, malaria aminopeptidase, confirmation, biochemical, QFRET, recombinant enzyme, triplicate. inhibition, % at 7.35 µM. hit rate 28% among 2,400. H-Glu-NHMec fluorogenic cleavage. shares compounds with PfM18AAP inh-1;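 active means mean inhibition over replicate wells above the hit cutoff set for the earlier primary screen, cut at about 29% in these data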;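 further: 0% = median of test compound wells and 100% = 2 mM ZnCl2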
CTSL1 confirm – cathepsin L1 inhibitors, retest, confirmation, counter-screen for PFM18AAP inhibitor project, biochemical, QFRET, triplicate. shares compounds with PfM18AAP inh-1. purified cathepsin L1, Z-Leu-Arg-MCA fluorescence. inhibition, % at 5.96 µM. 2,400 tested, under 10 active;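 active means average inhibition across replicates above the hit cutoff set in the earlier primary screen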;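 further: 0% = median of test compound wells and 100% = Z-Phe-Ala-diazomethylketone 1 µM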
Active calls of the source: *; x = not tested or not shown. This is a sample that favours compounds with a hit; in the whole collection about 4.5% have one here.

SMILES	UPR XBP1 act	p97 inhibitor	CHOP UPR activ	CHOP inh	PfM18AAP inh-1	NS3 helicase inh	PfM18AAP inh-2	CTSL1 confirm
O=C(CN1C(=O)/C(=C/c2ccccc2)SC1=S)Nc1cccnc1	-1	1	-2	28	25	11	x	x
CCN(CC(=O)Nc1c(F)cccc1F)C(=O)Cc1ccc2c(c1)CCC2	-2	x	0	x	x	x	x	x
CCc1cc(=O)oc2cc(C)cc(OCC(=O)NCc3ccncc3)c12	-3	x	1	x	-7	-15	x	x
O=C(NNc1nc2ccccc2s1)c1ccc(F)cc1	1	0	2	-16	32*	6	2	0
CCCn1nnc(NC(=S)NC(=O)c2ccccc2OC)n1	-1	x	2	x	x	x	x	x
CCOc1cc(C2NC(=O)NC2=O)ccc1O (configuration not stated)	-1	x	2	x	35*	0	-42	-5
CCC(=O)NNc1nc2c(Cl)cccc2s1	-2	3	1	5	33*	3	19	-3
O=C(O)CCC(=O)Nc1ccc(Cc2ccc(NC(=O)CCC(=O)O)c(O)c2)cc1O	-1	1	1	44	58*	-8	-6	0
CCN1C(=O)N(C)C(N(O)C(=O)NC)C1(C)C (configuration not stated)	-1	-5	-1	23	42*	7	-59	-4
O=C(Nc1ccccc1Cl)c1cc2ccccc2o/c1=N\O	6	x	4	x	37*	8	19	1
CCOc1ccccc1C(=O)NC1CCNCC1	-3	x	2	x	-14	-5	x	x
Cc1cc(C)c2c(=O)n(CC(=O)NCCCN3CCOCC3)sc2n1	1	4	0	-19	54*	-3	32*	0
CC1CCCCC1NC(=O)c1cccc(N2C(=O)C3C4C=CC(C4)C3C2=O)c1 (configuration not stated)	-7	x	-1	x	-2	1	x	x
Cc1cccnc1NC(=S)NCCc1ccccc1	1	4	3	-56	42*	-14	1	1
CSc1ccccc1NC(=O)C1CCCN(S(C)(=O)=O)C1 (configuration not stated)	-5	x	3	x	2	5	x	x
O=c1[nH]c(COc2ccc(Cl)cc2Br)nc2ccccc12	-5	x	6	x	-8	3	x	x
O=C(CN1C(=O)C2C3C=CC(C3)C2C1=O)OCC(=O)c1ccc([N+](=O)[O-])cc1 (configuration not stated)	0	x	2	x	42*	13	-19	0
O=C(/C=C1\SC(=O)NC1=O)Nc1ccc(F)cc1	0	2	2	-31	36*	17	-56	7
COc1ccc(C(C)C)cc1S(=O)(=O)Nc1ccncc1	-1	-1	-1	-7	37*	15	-58	-2
Cc1ccsc1/C=c1\sc2ncnn2c1=O	0	4	1	16	87*	4	55*	4
Nc1sc(-c2ccccc2)cc1-c1n[nH]c(=S)n1C1CCCCC1	4	0	-1	-20	4	3	x	x
COC(=O)C(NS(=O)(=O)c1ccc(C)cc1)c1ccccc1 (configuration not stated)	-1	-3	-1	3	-9	2	x	x
Oc1cccc(/C=N/N2CCN(C3c4ccccc4-c4ccccc43)CC2)c1	1	-5	-1	-5	-10	0	x	x
O=C(COC(=O)c1ccc(NC(=O)C2CC=CCC2C(=O)O)cc1)c1ccccc1 (configuration not stated)	-1	x	2	x	-5	-4	x	x
CCCCCCn1c(SCC(=O)OC)nc2c1c(=O)[nH]c(=O)n2C	-2	1	2	12	48*	4	23	-5
SMILES	UPR XBP1 act	p97 inhibitor	CHOP UPR activ	CHOP inh	PfM18AAP inh-1	NS3 helicase inh	PfM18AAP inh-2	CTSL1 confirm
N#C/C(=C\c1ccc(O)c(O)c1)C(=O)N1CCCC1	2	1	-1	-3	56*	15	21	3
O=c1ccc2cc(O)c(O)cc2o1	-2	0	-1	11	42*	-6	30*	2
COc1cccc(NC(=O)Nn2cnnc2)c1	-3	x	1	x	63*	-3	49*	1
COc1cc(CSc2nc(-c3ccccc3)cc(=O)[nH]2)cc(OC)c1	-2	x	2	x	-7	7	x	x
COc1ccc(/C=C2\SC(=S)N(CCCCCC(=O)Nc3cc(C)on3)C2=O)cc1OC	5	x	1	x	-8	-5	x	x
N#Cc1cc(Sc2ccccn2)c(Sc2ccccn2)cc1C#N	1	-1	4	10	-15	3	x	x
COc1ccc(C(=O)Nc2ccc(/C(C)=N/NC(=O)c3ccccc3O)cc2)cc1OC	1	7	2	15	37*	8	-52	9
CCn1c(SCC(=O)c2ccc(O)c(O)c2)nnc1-c1ccc(C)cc1	1	2	2	-8	43*	8	19	-9
CC1CCC(NC(=O)C2CCC(CNc3c(N4CCCCC4)c(=O)c3=O)CC2)CC1 (configuration not stated)	-1	2	1	14	-3	-1	x	x
O=C(CCS(=O)(=O)c1ccc(Cl)cc1)NC1CCCC1	0	x	1	x	x	x	x	x
COc1ccc(Cl)cc1NC(=O)C(C)OC(=O)Cn1cc(C(F)(F)F)ccc1=O (configuration not stated)	-4	x	3	x	x	x	x	x
S=c1[nH]nc(Cc2n[nH]c(=S)n2-c2ccccc2)n1-c1ccccc1	-4	x	-1	x	35*	4	2	3
O=C(Oc1cccc(F)c1)c1ccc2c(=O)n3c(nc2c1)CCC3	-1	x	5	x	x	x	x	x
COc1ccc(C2(O)C(=O)Nc3ccc(C)cc32)cc1OC (configuration not stated)	-2	x	2	x	2	16	x	x
COc1ccc(CCNS(=O)(=O)c2cccc3nsnc23)cc1OC	-3	3	-2	15	-11	9	x	x
